Experimental data published in ChEMBL document CHEMBL1152808, “Novel adenosine-derived inhibitors of 70 kDa heat shock protein, discovered through structure-based design” (J Med Chem, 2009).
pIC50, pKd: −log10 of the molar value. The source made the active and inactive calls. No cut-off for these calls is given here.

Columns and labels:
[1] = Displacement of fluorescein labeled N6-(6-amino)hexyl-ATP-5-FAM from HSP70 by fluorescence polarization assay
Method in brief: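 Competitive FP binding: displacement of fluorescein-labelled ATP-based probe N6-(6-amino)hexyl-ATP-5-FAM (probe KD 0.4 µM) from HSP70 at 0.4 µM protein; IC50 from binding competition.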

[2] = Binding affinity to HSP90 by fluorescence polarization assay
[3] = test system: HCT-116; experiment: Cytotoxicity against human HCT116 cells by SRB assay; format: functional
Method in brief: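 HCT116 human colon tumour cells; growth inhibition measured by sulforhodamine B (SRB) staining; GI50 reported.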

[4] = Binding affinity to HSP70 by Biocore direct binding assay
Method in brief: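 SPR direct binding: double His-tagged HSP70 construct immobilized on a Biacore sensor chip; KD determined from direct ligand binding.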

[5] = test system: HCT-116; experiment: Inhibition of HSP70 in human HCT116 cells assessed as reduction of […] protein levels after 24 hrs by Western blot; format: cell-based
Method in brief: (§1)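 HCT116 cells exposed to compound for 24 h at 0.05 or 0.1 µM or 2.5-40 µM. Raf-1, Her2 and HSP70 expression detected by Western blot. GAPDH served as loading control.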

[6] = test system: HCT-116; experiment: Inhibition of HSP70 in human HCT116 cells assessed as reduction of Raf1 protein levels after 24 hrs by Western blot; format: cell-based; method in brief: as §1

| Structure (SMILES) | pIC50 [1] | pIC50 [2] | GI50 [3] [µM] | pKd [4] | Activity [5] | Activity [6] |
| --- | --- | --- | --- | --- | --- | --- |
| Nc1ncnc2c1nc(NCc1ccc(Cl)c(Cl)c1)n2[C@@H]1O[C@H](COCc2ccccc2)[C@@H](O)[C@H]1O | 5.62 | < 3.40 | > 80 |  |  |  |
| Nc1ncnc2c1nc(NCc1ccccc1)n2[C@@H]1O[C@H](CO)[C@@H](O)[C@H]1O | 5.00 | < 3.40 | > 80 |  |  |  |
| N#Cc1ccc(COC[C@H]2O[C@@H](n3c(NCc4ccccc4)nc4c(N)ncnc43)[C@H](O)[C@@H]2O)cc1 | 5.89 | < 3.40 | > 80 | 6.70 |  |  |
| Nc1ncnc2c1ncn2[C@@H]1O[C@H](CO)[C@@H](O)[C@H]1O [ADENOSINE] | 3.25 | < 3.40 |  |  |  |  |
| Nc1ncnc2c1ncn2[C@@H]1O[C@H](COP(=O)(O)OP(=O)(O)OP(=O)(O)O)[C@@H](O)[C@H]1O [ADENOSINE TRIPHOSPHATE] | 6.30 | < 3.40 |  |  |  |  |
| N#Cc1ccc(COC[C@H]2O[C@@H](n3c(NCc4ccc(Cl)c(Cl)c4)nc4c(N)ncnc43)[C@H](O)[C@@H]2O)cc1 | 6.30 | < 3.40 | 5 | 6.52 | Active | Active |
| N#Cc1ccc(COC[C@H]2O[C@@H](n3c(NCc4ccc5ncccc5c4)nc4c(N)ncnc43)[C@H](O)[C@@H]2O)cc1 | 6.05 | < 3.40 | > 80 | 7.30 |  |  |
| Nc1ncnc2c1nc(NCc1ccc(Cl)c(Cl)c1)n2[C@@H]1O[C@H](COCc2cc(F)c(F)c(F)c2)[C@@H](O)[C@H]1O | 5.77 | < 3.40 | 13 | 5.38 |  |  |
| CNc1nc2c(N)ncnc2n1[C@@H]1O[C@H](CO)[C@@H](O)[C@H]1O | 4.77 | < 3.40 | 13 |  |  |  |
| COC[C@H]1O[C@@H](n2c(NCc3ccc(Cl)c(Cl)c3)nc3c(N)ncnc32)[C@H](O)[C@@H]1O | 5.49 | < 3.40 | > 80 |  |  |  |
| Nc1ncnc2c1nc(NCc1ccc3c(c1)OCO3)n2[C@@H]1O[C@H](CO)[C@@H](O)[C@H]1O | 5.31 | < 3.40 | > 80 |  |  |  |
| Nc1ncnc2c1nc(NCc1ccc3ncccc3c1)n2[C@@H]1O[C@H](CO)[C@@H](O)[C@H]1O | 5.54 | < 3.40 | > 80 |  |  |  |
| Nc1ncnc2c1nc(NCc1ccc3ncccc3c1)n2[C@@H]1O[C@H](COCc2ccc(C(F)(F)F)cc2)[C@@H](O)[C@H]1O | 6.22 | < 3.40 | 27 | 7.22 |  |  |
| Nc1ncnc2c1nc(NCc1ccc3ncccc3c1)n2[C@@H]1O[C@H](COCc2cc(F)c(F)c(F)c2)[C@@H](O)[C@H]1O | > 6.40 | < 3.40 | 18 | 6.92 |  |  |
| Nc1ncnc2c1nc(N)n2[C@@H]1O[C@H](CO)[C@@H](O)[C@H]1O | 5.03 | < 3.40 | 0.05 | 4.96 | inactive | inactive |
| Nc1ncnc2c1nc(NCc1ccc(Cl)c(Cl)c1)n2[C@@H]1O[C@H](CO)[C@@H](O)[C@H]1O | 5.04 | < 3.40 | 26 |  |  |  |
| Nc1ncnc2c1ncn2[C@@H]1O[C@H](COP(=O)(O)OP(=O)(O)O)[C@@H](O)[C@H]1O [ADENOSINE DIPHOSPHATE] | 6.30 | < 3.40 |  | 6.30 |  |  |
